Insulin prom act: activators of insulin promoter-driven GFP, primary screen, imaging, TRM-6 cells, eGFP reporter, cell count | plate-scaled: unstimulated 0, stimulated control 100 | activation, % at 2 µM | 130,000 tested, 0.81% active;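 active = activation at 2 µM above a set limit, confirmed on inspection of the cell images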;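 also: share of cells whose green reporter signal exceeds an intensity cutoff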
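System – human fetal islet-derived TRM-6 cells with tamoxifen-inducible insulin promoter–eGFP reporter · Amount – 1,000 cells per well · Schedule – overnight tamoxifen, then two-day compound incubation at 37 °C · Detection – high-content imaging of fixed cells with Hoechst nuclear stain · Read-out – percent cells above green-intensity threshold, converted to percent activation versus plate controls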
An asterisk follows results filed as active. This excerpt belongs to a sample that is enriched for hits.

SMILES	Insulin prom act
CCS(=O)(=O)c1ccc(N=Nc2ccc(O)c3ncccc23)c(OC)c1	625*
Cc1ccc(C)c2c1[nH]c1ccc([N+](=O)[O-])cc12	0
COc1ccc(NC(=O)COC(=O)c2ccco2)c([N+](=O)[O-])c1	-9
COc1ccc(C(=O)NC(=S)Nc2ccc(Cc3ccncc3)cc2)cc1	-6
COc1ccc(C=O)cc1CSc1nnc(COc2cccc3cccnc23)o1	289
CC(C)(C)c1ccc(-c2n[nH]c(=S)n2/N=C/c2ccncc2)cc1	-8
COC(=O)c1sccc1-n1cccc1C(=O)NCc1ccccc1	-9
O=C(CCc1nc2ccccc2c(=O)[nH]1)OCC(=O)c1ccc(C2CCCCC2)cc1	0
N#CC(C#N)=C1C=C2C=C(N3CCCCC3)CCC2CC1 (centres undefined)	212*
CC(C)N(C(=S)Nc1cccc(C(F)(F)F)c1)C(C)c1ccccn1 (centres undefined)	-7
O=[N+]([O-])c1ccc2cn(-c3ccccc3)nc2c1	7
O=C(Cn1c(C(F)(F)F)nc2ccccc21)c1ccc(F)cc1	84*
O=C(CCS(=O)(=O)Cc1ccccc1)NCC1CCCO1 (centres undefined)	305
O=[N+]([O-])c1cc(S(=O)(=O)NC2=NCCCCC2)ccc1NCC1CCCCC1	9
Cc1ccc2[nH]c(SCC(=O)N3CCOCC3)nc2c1C	-3
CC12CCC(C(=O)Nc3cc(Cl)ccc3Cl)(C(Br)C1=O)C2(C)C (centres undefined)	-3
O=S(=O)(Nc1cc(C(F)(F)F)ccc1N1CCOCC1)c1ccc2ccccc2c1	386*
CCOC(=O)c1nn(-c2ccc(Cl)cc2)c2nnc(Cc3ccccc3)c(=O)n12	-3
O=C(CSc1nc2ccsc2c(=O)n1Cc1ccc(C(=O)O)cc1)NCC1CCCO1 (centres undefined)	6
O=C(CNc1cc(S(=O)(=O)N2CCOCC2)ccc1N1CCCC1)NCc1ccco1	7
O=C(CSc1nc2ccccc2s1)CSc1nc2ccccc2s1	94*
Cn1nc(C(=O)NCc2cccs2)c2ccccc2c1=O	76*
Cn1c(SCC(=O)NC(c2ccccc2)c2ccccc2)nnc1-c1cccs1	-4
COc1ccc(C(=O)Nc2ccc3c4c(cccc24)CC3)cc1	-100
CC1=C(C(=O)OC(C)C)[C@@H](c2ccc(C)o2)NC(=O)N1	-7
SMILES	Insulin prom act
C/C(=N\NC(=O)c1nn(C)c(C)c1Br)c1cccc(NC(=O)c2ccoc2C)c1	8
CN(Cc1cccs1)CC(O)COCc1ccco1 (centres undefined)	-5
CCOc1ccccc1OCCCNCc1ccco1	0
CCCC(=O)Nc1ccc(C(=O)N2CCCC2)cc1	-3
COc1cc(C(=O)Nc2ccccn2)cc(OC)c1OC	10
Cn1cc(C(=O)Nc2ccc(F)c(F)c2)cn1	4
CCC1=Nc2cc(C(=O)NCCCOC(C)C)ccc2Sc2ccccc21	110*
CCc1nc(N)c(C#N)c(-c2cccc3ccccc23)c1C	0
COc1ccc(OC)c(S(=O)(=O)NC(C)(C)C)c1	7
CC(=O)OCCSc1c(-c2ccccc2)c2cc(Cl)ccc2[nH]c1=O	6
CC(C)(C)NC(=O)/C(=C\c1ccccc1F)NC(=O)c1ccc([N+](=O)[O-])cc1	0
CCc1nnc(NC(=O)C2Cc3ccccc3CN2S(=O)(=O)c2c(C)c(C)cc(C)c2C)s1 (centres undefined)	3
O=C(NC1CCCCC1)C(c1cccnc1)N(C(=O)c1ccc(Cl)nc1)C1CCCCC1 (centres undefined)	192
CCOc1cccc(OCCOc2ccccc2[N+](=O)[O-])c1	25
COC(=O)c1ccc(OC)c(CSc2nnc(-c3ccc(C(C)(C)C)cc3)o2)c1	508*
Cc1ccc(CNC(=O)C2CCCN(S(=O)(=O)c3c(C)noc3C)C2)cc1 (centres undefined)	114
O=[N+]([O-])c1ccc(Cl)c(/C=N/N2CCN(c3ccccc3)CC2)c1	7
Cc1cccc(N2C(S)=C(C#N)C(=O)NC23CCCCC3)c1	0
COc1ccc(NC(=O)CN2c3cccc4cccc(c34)S2(=O)=O)cc1	8
Clc1ccc(-c2nc(Cc3ccccc3)no2)cc1	84*
CCN(CC)S(=O)(=O)c1cccc(NC(=O)COC(=O)CCC(=O)c2ccc(F)cc2)c1	8
O=C(CN1N=C(c2ccccc2)CCC1=O)NCCCN1CCc2ccccc2C1	3
COc1ccc(C(=O)CSc2nnc(-c3cc(C)cc(C)c3)o2)cc1	3
O=C(c1cccs1)N1CCN(Cc2ccccn2)CC1	4
Cc1cc(Cl)ccc1OCC(=O)Nc1ccccc1N1CCOCC1	363
SMILES	Insulin prom act
COC(=O)C1=NN(c2ccc(C)cc2)C2(S1)SC(C(C)=O)=C(C)N2c1ccccc1 (centres undefined)	0
CCOC(=O)c1cnc(SCc2ccc(C(C)(C)C)cc2)nc1N	514*
O=C(Nc1ccc(S(=O)(=O)N2CCCCC2)cc1)c1ccncc1	8
COc1ccccc1N1CCN(C(CNS(=O)(=O)c2ccc(C)cc2)c2cccnc2)CC1 (centres undefined)	76*
c1ccc(Nc2nc(-c3cccnc3)cs2)nc1	0
COc1ccc(OC(C)C(=O)Nc2cccc(OC)c2)cc1 (centres undefined)	-8
O=C1CC(=C2c3ccccc3-c3ccccc32)C(=O)N1CCN1CCN(c2cccc(Cl)c2)CC1	9
COc1ccc(N(Cc2cc3cc(OC)ccc3[nH]c2=O)C(=O)c2cccnc2)cc1	0
COc1ccc(NC(=O)[C@@H](NC(=O)c2ccccc2)C(C)C)cc1S(=O)(=O)N1CCCCC1	-7
CC1(C)O[C@H]2OC([C@H](O)CON3C(=O)c4ccccc4C3=O)[C@H](O)[C@H]2O1 (some centres undefined)	264*
COc1ccc(S(=O)(=O)N2CC3CCCN3c3ccc(C(F)(F)F)cc32)cc1 (centres undefined)	4
Cc1ccc(SCC(=O)NC(=O)NCc2ccccc2)c(C)c1	8
O=S(=O)(NCc1ccco1)c1cccc(S(=O)(=O)N2CCOCC2)c1	0
COc1ccc(-c2nnn(CC(=O)N(CC(=O)NCCC(C)C)c3ccccc3)n2)cc1OC	0
CCCCP(=O)(CCCC)Cc1ccccc1O	610*
COc1ccc(OC)c(NS(=O)(=O)c2ccc(NC(=O)c3ccc(NS(C)(=O)=O)cc3)cc2)c1	2
CCCCN(CCCC)S(=O)(=O)c1c(C)[nH]c(=O)[nH]c1=O	-73
Cc1nc2cc3nc(C(F)(F)F)[nH]c3cc2[nH]1	3
COc1ccc2occ(NC(C)=O)c2c1	-4
CN(C)S(=O)(=O)c1ccc(N2CCCC2)c(C(=O)Nc2nc(-c3ccc(F)c(F)c3)cs2)c1	414*
CCCC1CCc2c(sc(NC(=O)OCC)c2C#N)C1 (centres undefined)	169
Cc1ccc(C(=O)COC(=O)CNC(=O)c2cccs2)cc1C	-4
CCC1CCCCN1CCCNC(=O)c1ccc2c(=O)n(Cc3ccc(OC)cc3)c(=O)[nH]c2c1 (centres undefined)	9
c1ccc(-c2nnc(-c3ccccc3)o2)cc1	5
CC(=O)c1ccc(NC(=O)CCCN2C(=O)/C(=C/C(C)=C/c3ccccc3)SC2=S)cc1	0
SMILES	Insulin prom act
COc1cc(/C=N\Nc2nc3ccccc3o2)cc(OC)c1OC	469*
N#CCC(=O)NCCCOC(=O)Nc1ccc(Cl)c(Cl)c1	9
CCC(C)(C)NC(=O)CN(Cc1cccs1)C(=O)CCC(=O)Nc1nccs1	7
COc1ccc(N(C(=O)c2ccco2)S(=O)(=O)c2cccs2)cc1	165
NNC(=O)C1CC1c1ccc(Cl)cc1 (centres undefined)	7
Cc1cc2c(c(SCC#N)n1)C(=O)OC2	4
COCC(=O)OCC(=O)Nc1cc([N+](=O)[O-])ccc1Cl	733*
Cn1cnnc1SCC(=O)NC1CCCCC1	0

High-throughput results: PubChem BioAssay, Columbia University Molecular Screening Center
